Assay outcomes deposited in PubChem by several laboratories.
An excerpt weighted towards active compounds, which were near 3.5% of everything screened.
FXIIa inh 1536: factor XIIa (human) inhibition; P00748; purified FXIIa, Boc-QGR-AMC fluorogenic substrate, 2 h; inhibition, % at 5 µM; 220,000 tested, 0.3% active; AID 800; in the data active = inhibition above about 40%;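 note: 0% = enzyme with no compound and 100% = blank without enzyme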
Thrombin inh: inhibitors of human thrombin | P00734 | alpha-thrombin, Boc-VPR-AMC fluorogenic substrate cleavage | inhibition, % at 5 µM | 220,000 tested, 0.26% active | AID 1046;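 active = inhibition at or above 40%; inactive = inhibition below 40%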;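 note: 0% = enzyme with no compound and 100% = wells without enzyme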
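Material: Human alpha-thrombin protein | Buffer or medium: pH 7.5 Tris-saline with Tween 20 | Reagent: Boc-VPR-AMC substrate, 15 µM final | Schedule: Reaction at ambient temperature | Detection: AMC fluorescence at 355 nm excitation and 460 nm emission | Evaluation: Percent inhibition scaled between no-compound controls and no-enzyme blanks | Controls: no-compound enzyme wells and no-enzyme blanks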
KLK5 inh: inhibitors of human kallikrein 5; Q9Y337; recombinant hK5, fluorogenic AMC substrate cleavage; inhibition, % at 5 µM; 210,000 tested, 0.59% active;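 active = inhibition of 40% or more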;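 note: 0% = enzyme controls without compound and 100% = no-enzyme blanks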
STAT3 act: activators of IL-6 induced STAT3 signaling; U3A cells, IL-6 STAT3-luciferase reporter, luminescence; 100% = signal with IL-6 EC80 alone; 190,000 tested, 0.91% active; activation (% of control), % at 5.6 µM; AID 871;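 active = activation above the screen-wide mean of compound activation plus 3 SD, cut at about 130% in these data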;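 note: 0% = background luminescence of wells with medium and substrate only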
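Material: STAT3-luciferase reporter U3A cells. Controls: IL-6-treated wells, 100% activation. Read-out: % activation versus median of IL-6-stimulated wells. Probe or stimulus: IL-6 stimulus at 33 ng/mL final. Timing: compound 1 h, then IL-6 6 h at 37 °C. Signal: reporter luminescence signal.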
AHR activator: activates the human aryl hydrocarbon receptor. P35869. AHR-responsive luciferase reporter cells, luminescence. activation, % at 5 µM. 320,000 tested, 2.5% active; in the data active = activation above about 47%;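 note: 0% = vehicle wells and 100% = reference agonist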
Target sequence (P35869 whole entry, looked up): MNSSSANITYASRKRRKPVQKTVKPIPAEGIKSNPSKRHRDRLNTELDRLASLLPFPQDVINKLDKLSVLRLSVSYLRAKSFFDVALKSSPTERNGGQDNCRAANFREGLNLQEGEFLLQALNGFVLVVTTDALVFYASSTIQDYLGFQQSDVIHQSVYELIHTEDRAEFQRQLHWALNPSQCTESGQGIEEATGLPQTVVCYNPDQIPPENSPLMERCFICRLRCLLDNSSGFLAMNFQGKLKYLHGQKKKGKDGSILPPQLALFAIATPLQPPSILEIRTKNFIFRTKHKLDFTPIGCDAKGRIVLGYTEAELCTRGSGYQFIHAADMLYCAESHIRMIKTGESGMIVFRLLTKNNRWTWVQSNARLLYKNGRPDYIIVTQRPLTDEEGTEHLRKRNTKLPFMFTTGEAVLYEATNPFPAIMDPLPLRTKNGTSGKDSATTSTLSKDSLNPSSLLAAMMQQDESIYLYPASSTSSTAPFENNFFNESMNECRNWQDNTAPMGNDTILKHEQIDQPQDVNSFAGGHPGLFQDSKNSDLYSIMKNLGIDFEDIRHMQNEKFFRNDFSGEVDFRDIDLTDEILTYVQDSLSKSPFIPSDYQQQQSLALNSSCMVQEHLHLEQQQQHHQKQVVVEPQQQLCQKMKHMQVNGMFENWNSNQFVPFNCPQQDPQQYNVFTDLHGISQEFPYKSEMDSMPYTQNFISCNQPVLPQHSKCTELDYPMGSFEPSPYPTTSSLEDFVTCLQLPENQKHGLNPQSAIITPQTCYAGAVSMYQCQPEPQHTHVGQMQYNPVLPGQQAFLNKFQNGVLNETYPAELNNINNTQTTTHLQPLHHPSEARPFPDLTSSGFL
FXIa inh: factor XIa (human) inhibition; P03951; purified FXIa, Boc-Glu-Ala-Arg-AMC fluorogenic substrate; inhibition, % at 5 µM; 220,000 tested, 0.14% active; AID 798;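 active = inhibition of at least 40%; inactive = inhibition below 40%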;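 note: fluorescence of freed AMC excited at 355 nm; 0% = enzyme without compound and 100% = no enzyme blank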
Numbers without * were called inactive; nt = no result shown.

SMILES	FXIIa inh 1536	Thrombin inh	KLK5 inh	STAT3 act	AHR activator	FXIa inh
CCOC(=O)C1CCCN(C(=O)c2cc3c(-c4cccc(OC)c4)nn(C)c3s2)C1 (stereo unspecified)	13	3	-5	94	-1	-9
Cn1c(C(=O)NCc2cccs2)cc2c(=O)n(C)c3ccccc3c21	11	-2	-7	85	14	6
CCOC(=O)C(=O)N(Nc1ccc(C)cc1)c1ccc(C)cc1	24	11	34	nt	14	50*
O=C(NNS(=O)(=O)c1ccc(Br)cc1)c1ccccc1-n1cccc1	nt	nt	nt	nt	4	nt
Cc1ccc(CNC(=O)CSc2nc3ccsc3c(=O)n2NC(=O)c2ccccc2)cc1	1	-7	-3	100	0	-2
Fc1ccc(C2=Nn3c(nnc3-c3n[nH]c4c3CCC4)SC2)cc1	10	-11	-25	73	54*	-5
Cc1ccc(C(=O)n2nc(-c3ccccc3)nc2NCc2ccco2)cc1	12	12	11	96	2	5
CC(C)(C)c1ccc(OC(=O)Cn2c(C(F)(F)F)nc3ccccc32)cc1	16	2	-10	91	-3	2
Nc1c(C(=O)N2CCCCCC2)oc2ccccc12	nt	nt	nt	nt	73*	nt
Cc1cc(C)n(C(=O)CNc2cccc(Cl)c2C)n1	44*	5	46*	87	1	5
CC(=O)c1ccc(N=Nc2c(C)[nH]n(-c3ccccc3)c2=O)cc1	nt	nt	nt	nt	54*	nt
Cc1cc(NCCCN(C)C)n2c(nc3ccccc32)c1C#N	nt	nt	nt	nt	11	nt
CCOc1cc(C2C3=C(CC(C)(C)CC3=O)Nc3n[nH]c(C)c32)ccc1O (stereo unspecified)	10	-4	-5	96	0	-3
CCOC(=O)c1ccc(CN(Cc2ccccc2)S(=O)(=O)c2cccc([N+](=O)[O-])c2)cc1	11	-9	-11	89	-4	2
Cc1nc2ncnn2c(C)c1Cc1ccc(Cl)cc1F	19	1	-11	97	1	10
Cc1ccc(S(=O)(=O)Nc2c(C(=O)O)[nH]c3ccccc23)cc1C	nt	nt	nt	nt	18	nt
O=c1cc(CO)occ1OCc1cccc(F)c1	9	5	40*	113	-1	-7
Cc1ccc(-c2nc(SC(C)C(=O)N3CCOCC3)n[nH]2)cc1 (stereo unspecified)	nt	nt	nt	nt	20	nt
Cc1cc(-c2ccccc2)nc(Cl)c1C#N	0	-9	-32	102	76*	0
O=C(N/N=C/c1cc2cc3c(cc2nc1Cl)OCO3)c1ccncc1	6	4	6	nt	64*	4
NNc1nc(Nc2ccc([N+](=O)[O-])cc2)nc(N2CCCCCC2)n1	nt	nt	nt	nt	68*	nt
COCCCNc1c2c3c(cccc3[nH]c1=O)C(=O)c1ccccc1-2	10	-3	-7	100	70*	2
CCOc1ccccc1NC(=O)/C=C/c1ccccc1[N+](=O)[O-]	13	1	-14	91	63*	4
Cc1cc(C)cc(NC(=O)CSc2nnc(-c3ccccc3C)o2)c1	-5	17	54*	84	-4	6
O=C(Nc1nc2c(s1)CCCC2)c1cc(-c2ccc3c(c2)OCO3)nc2ccccc12	-2	3	14	99	57*	-17
SMILES	FXIIa inh 1536	Thrombin inh	KLK5 inh	STAT3 act	AHR activator	FXIa inh
O=C(Nc1c(F)cccc1F)c1cnc(N2CCN(c3ccccn3)CC2)c2ccccc12	13	6	-15	98	23	-4
COc1ccc(Br)cc1CNC(=O)c1ccc2c(c1)N(C)CCS2	nt	nt	nt	nt	49*	nt
COc1cc(O)sc1C=Nc1ccc(Cl)cc1	7	-3	-1	119	48*	-1
Cc1ccc(-c2nc(CS(=O)(=O)CC(=O)N3CCc4ccccc4C3)c(C)o2)cc1	51*	-8	-1	98	2	36
O=C(NC1CCCCC1)N1CCC(c2nc3ccccc3[nH]2)CC1	7	-2	-22	100	3	-8
Cc1cc(C)nc(NC(=O)c2ccc(OC(C)C)cc2)n1	6	3	-5	100	49*	-1
CNc1ccc([N+](=O)[O-])cc1-c1nc2ccccc2[nH]c1=O	7	0	-1	nt	30	-8
CCC(=O)Nc1nc(C)c(-c2csc(Nc3cccc(C(=O)O)c3)n2)s1	10	0	22	92	21	1
O=C(Nc1ccc(Cl)cn1)c1ccc(-c2ccc(Cl)c(Cl)c2)o1	nt	nt	nt	110	2	nt
Cc1c(C(=O)Nc2nccs2)oc2ccc(F)cc12	nt	nt	nt	nt	40	nt
CCn1ncc(Br)c1C(=O)Nc1ccc(C(C)C)cc1	nt	nt	nt	nt	77*	nt
CCC(C(=O)NC(C)(C)C)N(C(=O)Cn1nnc(-c2ccccc2F)n1)c1cccc2c1CCCC2 (stereo unspecified)	24	0	0	104	7	17
O=c1c(-c2ccco2)[n+]([O-])c2ccccc2n1OCc1ccccc1	12	3	-23	86	61*	1
Cn1nc(-c2ccccc2F)c2cc(C(=O)N3CCN(C(=O)c4ccco4)CC3)sc21	nt	nt	nt	98	66*	nt
O=C(CNC(=O)c1ccccc1)OC(C(=O)Nc1cc(C(F)(F)F)ccc1Cl)c1ccccc1 (stereo unspecified)	17	4	0	100	-1	1
COc1cc(N/C(N)=N/c2nc(C)cc(C)n2)c(OC)cc1Cl	6	-5	2	88	54*	-1
O=C(CSc1nc2ccccc2s1)NNC(=S)Nc1ccc(Br)cc1	17	3	-230	93	53*	7
COc1cccc(C(=O)Nc2cc(C(F)(F)F)ccc2Cl)c1	2	-5	-5	101	60*	-7
CCOc1ccc(S(=O)(=O)N(CC)CC(=O)N2CCOCC2)cc1C	nt	nt	nt	nt	1	nt
Cc1csc(=O)n1CC(=O)OCC(=O)NC(C)c1ccc(F)cc1 (stereo unspecified)	nt	nt	nt	nt	-2	nt
COc1cccc(/C=N/Nc2ncnc(N)c2[N+](=O)[O-])c1OC	6	-1	9	28	1	-6
Cc1cc(C)c(S(=O)(=O)NCC(=O)NCc2cc(=O)n(C)c(=O)n2C)c(C)c1	nt	nt	nt	nt	1	nt
Cc1nc(C)c(NC(=O)N2CCc3ccccc32)cc1NC(=O)N1CCc2ccccc21	-1	22	76*	98	50*	3
Cc1cc(N2CCCC2)ccc1/C=C1\NC(=S)N(C)C1=O	14	7	nt	86	51*	1
Cc1cc(NC(=O)COc2nnc(-c3ccccc3)c3ccccc23)no1	23	13	58*	98	0	7
O=C(NNc1cc(Cl)ccc1Cl)c1cccs1	18	35	55*	nt	-2	24
O=C(CCCN1C(=O)c2cccc3cccc(c23)C1=O)NCc1cccs1	6	-2	-4	80	-6	20
C=CCNC(=O)c1ccc(NC(=O)CC2SC(N3CCCC3)=NC2=O)cc1 (stereo unspecified)	nt	nt	nt	nt	2	nt
